Results collected from several papers.
Lines come from different studies, so protocols differ.
RET V804M: Proto-oncogene tyrosine-protein kinase receptor Ret (RET, Homo sapiens, UniProt P07949, V804M)
RET: Proto-oncogene tyrosine-protein kinase receptor Ret (RET, Homo sapiens, UniProt P07949)

`Cc1ccc(NC(=O)c2ccnc(C(F)(F)F)c2)cc1-c1cc(OCCO)nc(N2CCOCC2)c1` has a remaining binding of 98% (RET V804M; binding; 1 µM).
With `CCCCC(=O)Nc1ccc(-c2ccc3ncn(CCC)c(=O)c3c2)cn1` the remaining binding was 100% (Proto-oncogene tyrosine-protein kinase receptor Ret (RET, Homo sapiens, UniProt P07949, V804L); binding, competition with immobilised ligand; 0.5 µM).
`COc1ccc2oc(-c3ccc4nc(N)oc4c3)c/c(=N\c3ccccc3NC(=O)CCN)c2c1` gave a remaining binding of 109% (RET; binding; 1 µM).
`CO[C@@H]1[C@H](N(C)C(=O)c2ccccc2)C[C@H]2O[C@]1(C)n1c3ccccc3c3c4c(c5c6ccccc6n2c5c31)C(=O)NC4` has an inhibition of 95% (RET; enzyme activity, inhibitor; 1 µM).
For `N#Cc1ccc(NC(=O)Nc2ccccc2)cc1`, the remaining binding was 100% (RET; cell-free assay, competition with immobilised ligand; 25 µM).
For `CN1CCN(C(=O)c2ccc(NC(=O)Nc3ccc(N(C)c4ccnc(Nc5ccc(CS(C)(=O)=O)cc5)n4)cc3)cc2)CC1`, the remaining binding was 0.5% (RET V804M; binding; 1 µM).
`CC#CC(=O)N1CCC[C@H]1c1nc(-c2ccc(C(=O)Nc3ccccn3)cc2)c2c(N)nccn12` has an inhibition of 7% (RET; enzyme activity, inhibitor; 1 µM).
The remaining binding of `C1=C/COCc2cc(ccc2OCCN2CCCC2)Nc2nccc(n2)-c2cccc(c2)COC/1` is reported as 100% (Proto-oncogene tyrosine-protein kinase receptor Ret (RET, Homo sapiens, UniProt P07949, M918T); binding; 0.1 µM).
